Three molecules from ChEMBL document CHEMBL3525967, “In vitro glucuronidation of the antibacterial triclocarban and its oxidative metabolites” (Drug Metab Dispos, 2012) can be followed below.

What all share (format): ADME
Series [1] addresses T1, UDP-glucuronosyltransferase 1A6 (Homo sapiens, UniProt P19224).
T1 sequence (P19224 whole entry): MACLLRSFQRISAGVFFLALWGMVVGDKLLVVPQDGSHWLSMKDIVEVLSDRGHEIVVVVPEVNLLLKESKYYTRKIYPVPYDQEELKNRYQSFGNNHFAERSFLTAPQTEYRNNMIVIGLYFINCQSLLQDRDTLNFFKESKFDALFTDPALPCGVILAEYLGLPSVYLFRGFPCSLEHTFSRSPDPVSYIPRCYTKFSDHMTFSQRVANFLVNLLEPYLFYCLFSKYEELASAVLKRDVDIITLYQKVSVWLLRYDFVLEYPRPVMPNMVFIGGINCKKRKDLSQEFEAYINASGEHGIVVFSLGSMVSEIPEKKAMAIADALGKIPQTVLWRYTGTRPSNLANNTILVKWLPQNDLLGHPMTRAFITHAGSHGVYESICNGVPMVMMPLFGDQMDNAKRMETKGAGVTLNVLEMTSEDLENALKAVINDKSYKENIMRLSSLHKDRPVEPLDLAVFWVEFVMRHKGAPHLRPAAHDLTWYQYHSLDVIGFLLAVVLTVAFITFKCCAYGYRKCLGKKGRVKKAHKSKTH
The series can be described thus: Drug metabolism assessed as human UGT1A6-mediated glucuronidation expressed in baculovirus infected insect sf9 cells incubated for 5 mins prior to UDPGA addition measured after 5 to 30 mins by LC-UV analysis. The essentials: (§1)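 Microsomes or Sf-9 Supersomes (5 µg protein in 200 µL 100 mM potassium phosphate pH 7.4) pre-treated with alamethicin on ice 15 min; substrate 10 µM final (2% DMSO), MgCl2 and saccharolactone 10 mM each; 5 min preincubation at 37 °C, then UDPGA to start. Samples taken at 5, 10, 15, 30 min (or 2, 5, 10, 15 min) into ACN with internal standard; LC-UV-ESI-MS/MS.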

For series [2], the target named is T2, UDP-glucuronosyltransferase 1A4 (Homo sapiens, UniProt P22310).
T2 sequence (P22310 whole entry): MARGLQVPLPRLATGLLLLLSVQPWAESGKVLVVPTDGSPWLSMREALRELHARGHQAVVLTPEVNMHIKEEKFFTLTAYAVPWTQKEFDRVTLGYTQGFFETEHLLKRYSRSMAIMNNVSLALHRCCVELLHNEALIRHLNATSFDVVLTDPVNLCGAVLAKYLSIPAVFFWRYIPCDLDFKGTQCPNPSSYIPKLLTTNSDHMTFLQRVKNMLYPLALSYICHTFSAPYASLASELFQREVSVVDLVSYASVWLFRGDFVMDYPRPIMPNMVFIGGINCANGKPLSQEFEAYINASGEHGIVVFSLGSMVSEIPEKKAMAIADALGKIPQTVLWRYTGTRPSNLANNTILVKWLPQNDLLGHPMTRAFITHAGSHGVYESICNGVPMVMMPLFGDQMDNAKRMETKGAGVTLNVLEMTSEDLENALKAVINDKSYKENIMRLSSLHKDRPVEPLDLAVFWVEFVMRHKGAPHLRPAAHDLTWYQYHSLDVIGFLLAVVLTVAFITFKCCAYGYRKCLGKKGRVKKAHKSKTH
The series can be described thus: Drug metabolism assessed as human UGT1A4-mediated glucuronidation expressed in baculovirus infected insect sf9 cells incubated for 5 mins prior to UDPGA addition measured after 5 to 30 mins by LC-UV analysis. The essentials: as §1

Series [3] concerns the target T3, UDP-glucuronosyltransferase 1A9 (Homo sapiens, UniProt O60656).
T3 sequence (O60656 whole entry): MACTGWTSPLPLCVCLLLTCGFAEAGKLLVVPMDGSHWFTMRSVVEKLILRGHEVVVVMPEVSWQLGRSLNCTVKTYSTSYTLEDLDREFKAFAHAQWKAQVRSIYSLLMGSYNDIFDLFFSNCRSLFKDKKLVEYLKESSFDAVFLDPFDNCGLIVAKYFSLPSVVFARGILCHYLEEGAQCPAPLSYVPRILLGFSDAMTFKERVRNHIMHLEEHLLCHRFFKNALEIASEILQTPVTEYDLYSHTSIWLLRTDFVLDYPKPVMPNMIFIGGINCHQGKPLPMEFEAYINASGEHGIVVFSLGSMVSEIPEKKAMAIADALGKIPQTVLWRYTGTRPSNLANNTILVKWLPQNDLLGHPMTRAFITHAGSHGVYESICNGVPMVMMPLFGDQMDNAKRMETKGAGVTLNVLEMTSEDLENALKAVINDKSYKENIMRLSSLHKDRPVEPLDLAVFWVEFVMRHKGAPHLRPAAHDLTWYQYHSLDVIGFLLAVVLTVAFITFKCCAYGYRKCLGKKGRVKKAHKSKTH
The series can be described thus: Drug metabolism assessed as human UGT1A9-mediated glucuronidation expressed in baculovirus infected insect sf9 cells incubated for 5 mins prior to UDPGA addition measured after 5 to 30 mins by LC-UV analysis. The essentials:
as §1

In a further series the test system is Liver microsome. The series can be described thus: Drug metabolism in human liver microsomes assessed as glucuronidation incubated for 5 mins prior to UDPGA addition measured after 5 to 30 mins by LC-UV analysis. The essentials:
as §1
A general note: Liver microsomes are a subcellular fraction often used to study metabolism.

Series [4] is described as follows: Drug metabolism in human kidney microsomes assessed as glucuronidation incubated for 5 mins prior to UDPGA addition measured after 5 to 30 mins by LC-UV analysis. In short, it runs like this: as §1
The target in series [5] is T4, UDP-glucuronosyltransferase 1A7 (Homo sapiens, UniProt Q9HAW7).
T4 sequence (Q9HAW7 whole entry): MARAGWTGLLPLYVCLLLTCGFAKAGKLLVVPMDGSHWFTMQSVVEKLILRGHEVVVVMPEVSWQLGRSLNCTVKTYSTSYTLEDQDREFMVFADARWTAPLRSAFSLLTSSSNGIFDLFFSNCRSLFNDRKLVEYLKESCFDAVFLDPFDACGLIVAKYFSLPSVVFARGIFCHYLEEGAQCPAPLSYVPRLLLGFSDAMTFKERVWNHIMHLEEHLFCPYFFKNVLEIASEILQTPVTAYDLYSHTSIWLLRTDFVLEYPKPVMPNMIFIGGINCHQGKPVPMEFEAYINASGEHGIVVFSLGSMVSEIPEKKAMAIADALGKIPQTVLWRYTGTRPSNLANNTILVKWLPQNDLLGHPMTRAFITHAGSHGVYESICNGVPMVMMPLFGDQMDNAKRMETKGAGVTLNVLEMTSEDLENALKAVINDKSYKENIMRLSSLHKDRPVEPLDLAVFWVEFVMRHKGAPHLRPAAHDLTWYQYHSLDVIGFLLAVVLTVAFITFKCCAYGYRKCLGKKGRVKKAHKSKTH
The series can be described thus: Drug metabolism assessed as human UGT1A7-mediated glucuronidation expressed in baculovirus infected insect sf9 cells incubated for 5 mins prior to UDPGA addition measured after 5 to 30 mins by LC-UV analysis. The essentials:
as §1

In the case of `O=C(Nc1ccc(Cl)c(Cl)c1)Nc1ccc(Cl)cc1O`, the Drug metabolism entry in series [1] is given as “metabolite_not_detected”; in series [2], “metabolite_not_detected”; in series [3], 1200 pmol/min/mg; in the series with Liver microsome, 2700 pmol/min/mg; in series [4], 5600 pmol/min/mg; in series [5], 870 pmol/min/mg.
For the molecule `O=C(Nc1ccc(Cl)cc1)Nc1cc(Cl)c(Cl)cc1O`, the Drug metabolism result in series [1] is “metabolite_not_detected”; in series [2], “metabolite_not_detected”; in series [3], 2400 pmol/min/mg; in the series with Liver microsome, 8500 pmol/min/mg; in series [4], 7700 pmol/min/mg; in series [5], 1100 pmol/min/mg.
`O=C(Nc1ccc(Cl)c(O)c1)Nc1ccc(Cl)c(Cl)c1`: the Drug metabolism entry in series [1] is on record as “metabolite_not_detected”; in series [2], “metabolite_not_detected”; in series [3], 840 pmol/min/mg; in the series with Liver microsome, 5200 pmol/min/mg; in series [4], 4200 pmol/min/mg; in series [5], 1700 pmol/min/mg.
